One block for each compound: values may come before it.
Tests used:
[1] = target: T1, Human immunodeficiency virus type 1 integrase (Human immunodeficiency virus 1, UniProt Q7ZJM1); assay: Inhibition of HIV1 integrase strand transfer activity
Summary of the method: (§1)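 HIV-1 integrase (200 nM final) preincubated 30 min at 30 °C with inhibitor in buffer (pH 7.2 MOPS, NaCl, HEPES, EDTA, DTT, 10% glycerol, 7.5 mM MnCl₂, 0.1 mg/ml BSA, 2-mercaptoethanol, 10% DMSO). 20 nM 5'-³²P-labeled linear oligonucleotide substrate then added for 1 h. Quenched with formamide loading dye; products resolved on denaturing 20% polyacrylamide/urea gel. IC₅₀ reported for each step.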

[2] = target: T1, Human immunodeficiency virus type 1 integrase; assay: Inhibition of HIV1 integrase 3' processing activity; summary of the method: as §1
[3] = system: EKVX; assay: Growth inhibition of human EKVX cells; type: functional
Summary of the method: (§2)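 Run by the US National Cancer Institute in vitro screen against a panel of 53–57 human tumor cell lines. GI₅₀ is defined as the molar concentration inhibiting 50% net cell growth. TGI is the concentration giving total growth inhibition.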

[4] = system: SNB-75; assay: Growth inhibition of human SNB75 cells; type: functional; summary of the method: as §2
[5] = system: UACC-62; assay: Growth inhibition of human UACC62 cells; type: functional; summary of the method: as §2
[6] = system: NCI-H522; assay: Growth inhibition of human NCI-H522 cells; type: functional; summary of the method: as §2
[7] = system: SF-268; assay: (§3) Growth inhibition of human SF268 cells; type: functional; summary of the method: as §2
[8] = system: SNB-19; assay: Growth inhibition of human SNB19 cells; type: functional; summary of the method: as §2
[9] = system: SF-268; assay: as §3; type: functional; summary of the method: as §2; remark: listed apart in the source
[10] = system: Malme-3M; assay: Growth inhibition of human MALME-3M cells; type: functional; summary of the method: as §2
[11] = system: KM12; assay: Growth inhibition of human KM12 cells; type: functional; summary of the method: as §2
[12] = system: LOX IMVI; assay: Growth inhibition of human LOX IMVI cells; type: functional; settings: for GI50 / TGI: Homo sapiens, LOX IMVI; summary of the method: as §2
[13] = system: CCRF-CEM; assay: Growth inhibition of human CCRF-CEM cells; type: functional; summary of the method: as §2
[14] = system: SN12C; assay: Growth inhibition of human SN12C cells; type: functional; summary of the method: as §2
[15] = system: MOLT-4; assay: Growth inhibition of human MOLT4 cells; type: functional; summary of the method: as §2
[16] = system: SR; assay: Growth inhibition of human SR cells; type: functional; summary of the method: as §2
[17] = system: HCC 2998; assay: Growth inhibition of human HCC2998 cells; type: functional; summary of the method: as §2
[18] = system: SK-MEL-5; assay: Growth inhibition of human SK-MEL-5 cells; type: functional; summary of the method: as §2
[19] = system: HOP-62; assay: Growth inhibition of human HOP62 cells; type: functional; summary of the method: as §2
[20] = system: T47D; assay: Growth inhibition of human T47D cells; type: functional; summary of the method: as §2
[21] = system: HCT-116; assay: Growth inhibition of human HCT116 cells; type: functional; summary of the method: as §2
[22] = system: M14; assay: Growth inhibition of human M14 cells; type: functional; summary of the method: as §2
[23] = system: A498; assay: Growth inhibition of human A498 cells; type: functional; summary of the method: as §2
[24] = system: BT-549; assay: Growth inhibition of human BT549 cells; type: functional; summary of the method: as §2
[25] = system: NCI-H322M; assay: Growth inhibition of human NCI-H322M cells; type: functional; summary of the method: as §2

T1 sequence (Q7ZJM1 whole entry): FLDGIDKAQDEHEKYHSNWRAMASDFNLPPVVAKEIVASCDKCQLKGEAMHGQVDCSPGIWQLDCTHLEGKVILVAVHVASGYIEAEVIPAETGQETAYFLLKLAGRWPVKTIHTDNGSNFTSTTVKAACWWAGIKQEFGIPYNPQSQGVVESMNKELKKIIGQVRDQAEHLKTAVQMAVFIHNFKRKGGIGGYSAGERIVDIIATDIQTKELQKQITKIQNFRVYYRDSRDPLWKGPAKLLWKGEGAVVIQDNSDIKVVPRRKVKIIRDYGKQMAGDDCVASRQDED

Structure (SMILES): Cc1cc(S(=O)(=O)Nc2nc3n[nH]cc3c(=O)n2N)c(S)cc1Cl
IC50 [1]: > 100 µM | IC50 [2]: > 100 µM

Structure (SMILES): COc1cc2nc(NS(=O)(=O)c3cc(C)c(Cl)cc3S)n(N)c(=O)c2cc1OC
IC50 [1]: > 100 µM | IC50 [2]: > 100 µM

Structure (SMILES): Cc1cc(S(=O)(=O)Nc2nc3ccccc3c(=O)n2N)c(S)cc1Cl
GI50 [3]: 14.8 µM | TGI [3]: 29.2 µM | GI50 [4]: 13.3 µM | TGI [4]: 32.7 µM | GI50 [5]: 19.7 µM | TGI [5]: 49.2 µM | GI50 [6]: 19 µM | TGI [6]: 50.8 µM | GI50 [7]: 7.2 µM | TGI [7]: 40.1 µM | IC50 [1]: > 100 µM | IC50 [2]: > 100 µM | GI50 [8]: 15.7 µM | TGI [8]: 47.2 µM

Structure (SMILES): Cc1cc(S(=O)(=O)Nc2nc3cc(C(C)(C)C)sc3c(=O)n2Cc2ccccc2)c(S)cc1Cl
IC50 [1]: 4 µM | IC50 [2]: 22 µM

Structure (SMILES): Cc1cc(S(=O)(=O)Nc2nc3cc(-c4ccccc4)sc3c(=O)n2Cc2ccccc2)c(S)cc1Cl
GI50 [10]: > 100 µM | GI50 [11]: > 100 µM | GI50 [9]: > 100 µM | GI50 [3]: > 100 µM | GI50 [4]: > 100 µM | GI50 [5]: > 100 µM | GI50 [12]: > 100 µM | GI50 [13]: > 100 µM | GI50 [14]: > 100 µM | GI50 [15]: > 100 µM | GI50 [16]: > 100 µM | GI50 [6]: > 100 µM | GI50 [17]: > 100 µM | GI50 [25]: > 100 µM | GI50 [18]: > 100 µM | GI50 [19]: > 100 µM | GI50 [20]: > 100 µM | GI50 [7]: > 100 µM | IC50 [1]: 6 µM | GI50 [21]: > 100 µM | IC50 [2]: 9 µM | GI50 [22]: > 100 µM | GI50 [23]: > 100 µM | GI50 [8]: > 100 µM | GI50 [24]: > 100 µM

Structure (SMILES): Cc1cc(S(=O)(=O)Nc2nc3cc(C(C)(C)C)sc3c(=O)n2N)c(S)cc1Cl
IC50 [1]: 35 µM | IC50 [2]: 60 µM

Structure (SMILES): NC(=O)c1cc(S(=O)(=O)Nc2nc3ccccc3c(=O)[nH]2)c(SCc2ccccc2)cc1Cl
IC50 [1]: > 100 µM | IC50 [2]: > 100 µM

Structure (SMILES): Cc1cc(S(=O)(=O)Nc2nc3ccsc3c(=O)[nH]2)c(SCc2ccccc2)cc1Cl
IC50 [1]: 70 µM | IC50 [2]: > 100 µM

Structure (SMILES): O=C(Nc1ccccc1)c1cc(S(=O)(=O)Nc2nc3ccccc3c(=O)[nH]2)c(SCc2ccccc2)cc1Cl
IC50 [1]: 36 µM | IC50 [2]: 73 µM

Structure (SMILES): Cc1cc(S(=O)(=O)Nc2nc3cscc3c(=O)[nH]2)c(SCc2ccccc2)cc1Cl
IC50 [1]: 78 µM | IC50 [2]: > 100 µM

Structure (SMILES): Cc1cc(S(=O)(=O)Nc2nc3ccsc3c(=O)n2N)c(S)cc1Cl
IC50 [1]: 53 µM | IC50 [2]: 65 µM

Structure (SMILES): Cc1cc(S(=O)(=O)Nc2nc3ccsc3c(=O)n2Cc2ccccc2)c(S)cc1Cl
GI50 [10]: 19.9 µM | TGI [10]: 56.1 µM | GI50 [11]: 19.9 µM | TGI [11]: 48.2 µM | GI50 [5]: 19.5 µM | TGI [5]: 44.4 µM | GI50 [25]: 19.5 µM | TGI [25]: 48.8 µM | GI50 [18]: 12.5 µM | TGI [18]: 34.2 µM | GI50 [19]: 19.7 µM | TGI [19]: 46.6 µM | IC50 [1]: 29 µM | GI50 [21]: 19.2 µM | TGI [21]: 37.7 µM | IC50 [2]: 53 µM | GI50 [22]: 19.8 µM | TGI [22]: 49.6 µM | GI50 [23]: 14.2 µM | TGI [23]: 49.3 µM

Continued, in another order:

IC50 [1]: 93 µM | IC50 [2]: > 100 µM
Structure (SMILES): COc1ccc(NC(=O)c2cc(S(=O)(=O)Nc3nc4ccccc4c(=O)[nH]3)c(SCc3ccccc3)cc2Cl)cc1

IC50 [1]: 81 µM | IC50 [2]: > 100 µM
Structure (SMILES): Cc1cc(S(=O)(=O)Nc2nc3scc(C)c3c(=O)n2N)c(S)cc1Cl

IC50 [1]: 43 µM | IC50 [2]: 69 µM
Structure (SMILES): Cc1cc(S(=O)(=O)Nc2nc3cscc3c(=O)n2N)c(S)cc1Cl
GI50 [9]: 17.7 µM | TGI [9]: 68.1 µM | GI50 [4]: 15 µM | TGI [4]: 58.5 µM

GI50 [13]: > 100 µM | GI50 [15]: > 100 µM | GI50 [6]: > 100 µM | GI50 [17]: > 100 µM | GI50 [18]: > 100 µM | GI50 [20]: > 100 µM | IC50 [1]: 4 µM | GI50 [21]: > 100 µM | IC50 [2]: 6 µM | GI50 [24]: > 100 µM
Structure (SMILES): Cc1cc(S(=O)(=O)Nc2nc3cc(-c4ccc(Cl)cc4)sc3c(=O)n2Cc2ccccc2)c(S)cc1Cl
GI50 [10]: > 100 µM | GI50 [11]: > 100 µM | GI50 [9]: > 100 µM | GI50 [3]: > 100 µM | GI50 [4]: > 100 µM | GI50 [5]: > 100 µM | GI50 [12]: > 100 µM | GI50 [14]: > 100 µM | GI50 [16]: > 100 µM | GI50 [19]: > 100 µM | GI50 [7]: > 100 µM | GI50 [22]: > 100 µM | GI50 [23]: > 100 µM | GI50 [8]: > 100 µM

GI50 [15]: 19.4 µM | IC50 [1]: 53 µM | IC50 [2]: 62 µM
Structure (SMILES): Cc1cc(S(=O)(=O)Nc2nc3ccsc3c(=O)n2Cc2ccco2)c(S)cc1Cl
TGI [15]: 84.2 µM | GI50 [16]: 9.9 µM | TGI [16]: 29.7 µM

GI50 [13]: 14 µM | GI50 [15]: 3.9 µM | GI50 [17]: 18.9 µM | GI50 [25]: 18.2 µM | GI50 [20]: 4.5 µM | IC50 [1]: 31 µM | IC50 [2]: 80 µM
Structure (SMILES): Cc1cc(S(=O)(=O)Nc2nc3cscc3c(=O)n2Cc2ccccc2)c(S)cc1Cl
GI50 [11]: 19.9 µM | TGI [11]: 74.7 µM | GI50 [12]: 18.2 µM | TGI [12]: 51.6 µM | TGI [13]: 47.6 µM | GI50 [14]: 16.6 µM | TGI [14]: 54.5 µM | TGI [15]: 32.5 µM | TGI [17]: 68.5 µM | TGI [25]: 45.9 µM | GI50 [19]: 16.5 µM | TGI [19]: 39.3 µM | TGI [20]: 40.8 µM

IC50 [1]: 33 µM | IC50 [2]: 47 µM
Structure (SMILES): Cc1cc(S(=O)(=O)Nc2nc3cc(Cl)ccc3c(=O)[nH]2)c(SCc2ccccc2)cc1Cl

IC50 [1]: 90 µM | IC50 [2]: > 100 µM
Structure (SMILES): Cc1cc(S(=O)(=O)Nc2nc(=O)c3ccccc3n2C)c(SCc2ccccc2)cc1Cl

IC50 [1]: 4.9 µM | IC50 [2]: 4.79 µM
Structure (SMILES): Cc1cc(S(=O)(=O)Nc2nc(N)n[nH]2)c(S)cc1Cl

IC50 [1]: 77 µM | IC50 [2]: > 100 µM
Structure (SMILES): Cc1ccc(NC(=O)c2cc(S(=O)(=O)Nc3nc4ccccc4c(=O)[nH]3)c(SCc3ccccc3)cc2Cl)cc1

IC50 [1]: 52 µM | IC50 [2]: > 100 µM
Structure (SMILES): O=C(Nc1ccc(Cl)cc1)c1cc(S(=O)(=O)Nc2nc3ccccc3c(=O)[nH]2)c(SCc2ccccc2)cc1Cl

IC50 [1]: 83 µM | IC50 [2]: > 100 µM
Structure (SMILES): Cc1cc(S(=O)(=O)Nc2nc3ccccc3c(=O)[nH]2)c(SCc2ccccc2)cc1Cl

IC50 [1]: 39 µM | IC50 [2]: 55 µM
Structure (SMILES): Cc1cc(S(=O)(=O)Nc2nc3sc(C)c(C)c3c(=O)n2N)c(S)cc1Cl

GI50 [15]: 18.6 µM | GI50 [20]: 15 µM | IC50 [1]: 42 µM | IC50 [2]: 78 µM | GI50 [24]: 15.7 µM
Structure (SMILES): Cc1cc(S(=O)(=O)Nc2nc3ccccc3c(=O)n2Cc2ccco2)c(S)cc1Cl
growth inhibitory concentration [12]: 16.1 µM | TGI [12]: 59.3 µM | TGI [15]: 70.6 µM | GI50 [16]: 19.5 µM | TGI [16]: 40.7 µM | TGI [20]: 81.4 µM | GI50 [8]: < 0.01 µM | TGI [8]: 88.8 µM | TGI [24]: 51.9 µM

From ChEMBL document CHEMBL1156690, “Synthesis, anti-HIV-1 integrase, and cytotoxic activities of 4-chloro-N-(4-oxopyrimidin-2-yl)-2-mercaptobenzenesulfonamide derivatives” (Eur J Med Chem, 2008)
